Source: ChEMBL document CHEMBL1156077, “Piperazinyl-glutamate-pyrimidines as potent P2Y12 antagonists for inhibition of platelet aggregation” (Bioorg Med Chem Lett, 2009)

What was measured:
[1] = target: T1, P2Y purinoceptor 12 (Homo sapiens, UniProt Q9H244); assay: Binding affinity at human recombinant P2Y12 receptor expressed in CHO cells by radioligand binding assay; assay type: cell-based
Procedure, shortened: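 Washed membranes from CHO cells transfected with synthetic human P2Y12 gene. Compounds as 7-point threefold dilutions, triplicate, 1 h at room temperature. Nonspecific binding defined with 300 nM 2-MeSADP. Filtered, washed with ice-cold Tris pH 7.4. Single-site fit; IC50 converted to Ki by Cheng–Prusoff, geometric mean of n≥2.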

[2] = target: T1, P2Y purinoceptor 12; assay: Ratio of compound IC50 to thienopyrimidine IC50 for P2Y12 receptor in human platelet rich plasma assessed as inhibition of ADP-induced platelet aggregation by light transmission aggregometry
Procedure, shortened: (§1)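 Human platelet-rich plasma was pre-incubated 5 min at 37 °C with compound across seven concentrations (10 down to 0.156). Aggregation was started with ADP (20, final) and followed by light transmission at 626 nm for 15 min at 37 °C. Duplicate concentration-response data were read at the 15-min end-point. IC50 was divided by the IC50 of the thienopyrimidine reference run on the same plate.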

[3] = target: T1, P2Y purinoceptor 12; assay: Ratio of compound IC50 to AZD-6140 IC50 for P2Y12 receptor in human platelet rich plasma assessed as inhibition of ADP-induced platelet aggregation by light transmission aggregometry
Procedure, shortened: as §1, with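 “AZD-6140” for “the thienopyrimidine reference”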

[4] = Selectivity for human P2Y12 receptor over P2Y13
[5] = Selectivity for human P2Y12 receptor over P2Y1

T1 sequence (Q9H244 whole entry): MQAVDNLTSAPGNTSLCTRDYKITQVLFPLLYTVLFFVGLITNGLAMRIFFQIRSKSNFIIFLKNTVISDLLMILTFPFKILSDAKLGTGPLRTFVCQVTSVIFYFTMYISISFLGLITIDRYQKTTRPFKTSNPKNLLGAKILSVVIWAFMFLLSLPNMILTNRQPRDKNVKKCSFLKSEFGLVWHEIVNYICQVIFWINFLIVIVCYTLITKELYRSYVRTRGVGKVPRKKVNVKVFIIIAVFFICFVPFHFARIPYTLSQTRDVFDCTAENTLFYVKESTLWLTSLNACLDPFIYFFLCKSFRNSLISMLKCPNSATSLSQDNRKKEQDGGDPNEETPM

Row | Ki [1] [nM] | Ratio IC50 [2] | Ratio IC50 [3] | fold change (FC) [4] | fold change (FC) [5] | SMILES
1 | 0.67 | 0.3 | 1.6 | > 340 | > 340 | CCCCCOC(=O)N1CCN(C(=O)[C@H](CCC(=O)O)NC(=O)c2cc(N3CCC(CC(=O)NCC)CC3)nc(-c3ccccc3)n2)CC1
2 | 8.1 | – | – | > 340 | > 340 | CCCCCOC(=O)N1CCN(C(=O)[C@H](CCC(=O)O)NC(=O)c2nc(-c3ccccc3)cc(N3CCC(COCCOC)CC3)n2)CC1
3 | 3.5 | 0.4 | 1.9 | > 340 | > 340 | CCCCCOC(=O)N1CCN(C(=O)[C@H](CCC(=O)O)NC(=O)c2nc(-c3ccccc3)cc(N3CCC(C(N)=O)CC3)n2)CC1
4 | 5.2 | – | – | > 340 | > 340 | CCCCCOC(=O)N1CCN(C(=O)[C@H](CCC(=O)O)NC(=O)c2nc(NCCOC)cc(-c3ccccc3)n2)CC1
5 | 1.2 | 0.5 | 2.2 | > 340 | > 340 | CCCCCOC(=O)N1CCN(C(=O)[C@H](CCC(=O)O)NC(=O)c2cc(NCCOC)nc(-c3ccccc3)n2)CC1
6 | 4.8 | 0.6 | 1.7 | > 340 | > 340 | CCCCCOC(=O)N1CCN(C(=O)[C@H](CCC(=O)O)NC(=O)c2cc(NCCCN(C)C)nc(-c3ccccc3)n2)CC1
7 | 11 | 0.3 | 1.7 | > 340 | > 340 | CCCCOC(=O)N1CCN(C(=O)[C@H](CCC(=O)O)NC(=O)c2cc(OC3CCNCC3)nc(-c3ccccc3)n2)CC1
8 | 4.2 | 0.4 | 1.7 | > 340 | > 340 | CCCCCOC(=O)N1CCN(C(=O)[C@H](CCC(=O)O)NC(=O)c2nc(-c3ccccc3)cc(N3CCC(CCN4CCCC4)CC3)n2)CC1
9 | 11 | 0.4 | 1.6 | > 340 | > 340 | CCCCCOC(=O)N1CCN(C(=O)[C@H](CCC(=O)O)NC(=O)c2nc(-c3ccccc3)cc(N3CCC(CNCC)CC3)n2)CC1
10 | 184 | – | – | > 340 | > 340 | CCCCCOC(=O)N1CCN(C(=O)[C@H](CCC(=O)O)NC(=O)c2nc(OCCN(CC)CC)cc(-c3ccccc3)n2)CC1
11 | 0.61 | 0.2 | 0.8 | > 340 | > 340 | CCCCCOC(=O)N1CCN(C(=O)[C@H](CCC(=O)O)NC(=O)c2cc(N3CCC(CN(CC)CC)CC3)nc(-c3ccccc3)n2)CC1
12 | 2 | 0.5 | 2.1 | > 340 | > 340 | CCCCOC(=O)N1CCN(C(=O)[C@H](CCC(=O)O)NC(=O)c2cc(N3CCC(CCOC)CC3)nc(-c3ccccc3)n2)CC1
13 | 1.2 | – | – | > 340 | > 340 | CCCCCOC(=O)N1CCN(C(=O)[C@H](CCC(=O)O)NC(=O)c2nc(OCCOC)cc(-c3ccccc3)n2)CC1
14 | 1.7 | 0.2 | 0.8 | – | – | CCCCOC(=O)N1CCN(C(=O)[C@H](CCC(=O)O)NC(=O)c2cc(N3CCC(N4CCCC4)CC3)nc(-c3ccccc3)n2)CC1
15 | 19 | – | – | > 340 | > 340 | CCCCCOC(=O)N1CCN(C(=O)[C@H](CCC(=O)O)NC(=O)c2nc(NCC3CCNC3)cc(-c3ccccc3)n2)CC1 (stereo not given in full)
16 | 38 | – | – | > 340 | > 340 | CCCCCOC(=O)N1CCN(C(=O)[C@H](CCC(=O)O)NC(=O)c2nc(NCCCN(C)C)cc(-c3ccccc3)n2)CC1
17 | 123 | – | – | > 340 | > 340 | CCCCOC(=O)N1CCN(C(=O)[C@H](CCC(=O)O)NC(=O)c2cc(OC(CC)C(=O)N(CC)CC)nc(-c3ccccc3)n2)CC1 (stereo not given in full)
18 | 35 | – | – | > 340 | > 340 | CCCCCOC(=O)N1CCN(C(=O)[C@H](CCC(=O)O)NC(=O)c2nc(NC3CCN(C(C)C)CC3)cc(-c3ccccc3)n2)CC1

Further lines, the compound ahead of its results:

Row | SMILES | Ki [1] [nM] | Ratio IC50 [2] | Ratio IC50 [3] | fold change (FC) [4] | fold change (FC) [5]
19 | CCCCCOC(=O)N1CCN(C(=O)[C@H](CCC(=O)O)NC(=O)c2nc(-c3ccccc3)cc(N3CCC(C(=O)N(CC)CC)CC3)n2)CC1 | 3.6 | 0.4 | 1.5 | > 340 | > 340
20 | CCCCCOC(=O)N1CCN(C(=O)[C@H](CCC(=O)O)NC(=O)c2cc(N3CCC(CNCC)CC3)nc(-c3ccccc3)n2)CC1 | 2.2 | 0.1 | 0.7 | > 340 | > 340
21 | CCCCCOC(=O)N1CCN(C(=O)[C@H](CCC(=O)O)NC(=O)c2nc(-c3ccccc3)cc(N3CCC(CCOC)CC3)n2)CC1 | 8.4 | – | – | > 340 | > 340
22 | CCCCCOC(=O)N1CCN(C(=O)[C@H](CCC(=O)O)NC(=O)c2nc(-c3ccccc3)cc(N3CCOCC3)n2)CC1 | 11 | – | – | > 340 | > 340
23 | CCCCCOC(=O)N1CCN(C(=O)[C@H](CCC(=O)O)NC(=O)c2cc(N3CCOCC3)nc(-c3ccccc3)n2)CC1 | 1 | 2 | 7.9 | > 340 | > 340
24 | CCCCCOC(=O)N1CCN(C(=O)[C@H](CCC(=O)O)NC(=O)c2cc(N3CCC(OC)CC3)nc(-c3ccccc3)n2)CC1 | 5 | 0.5 | 1.6 | > 340 | > 340
25 | CCCCCOC(=O)N1CCN(C(=O)[C@H](CCC(=O)O)NC(=O)c2cc(OCCCN3CCOCC3)nc(-c3ccccc3)n2)CC1 | 2.8 | 1.4 | 8.3 | > 340 | > 340
26 | CCCCOC(=O)N1CCN(C(=O)[C@H](CCC(=O)O)NC(=O)c2cc(N3CCC(C(=O)N(CC)CC)CC3)nc(-c3ccccc3)n2)CC1 | 0.79 | 0.1 | 0.6 | > 340 | > 340
27 | CCCCCOC(=O)N1CCN(C(=O)[C@H](CCC(=O)O)NC(=O)c2cc(N3CCC(CCN4CCCC4)CC3)nc(-c3ccccc3)n2)CC1 | 2.1 | 0.1 | 0.5 | > 340 | > 340
28 | CCCCCOC(=O)N1CCN(C(=O)[C@H](CCC(=O)O)NC(=O)c2nc(-c3ccccc3)cc(N3CCC(OC)CC3)n2)CC1 | 7.4 | – | – | > 340 | > 340
29 | CCCCCOC(=O)N1CCN(C(=O)[C@H](CCC(=O)O)NC(=O)c2nc(-c3ccccc3)cc(N3CCC(CCN)CC3)n2)CC1 | 3 | 0.4 | 1.9 | > 340 | > 340
30 | CCCCCOC(=O)N1CCN(C(=O)[C@H](CCC(=O)O)NC(=O)c2cc(NC3CCN(C(C)C)CC3)nc(-c3ccccc3)n2)CC1 | 9.4 | 0.9 | 3.5 | > 340 | > 340
31 | CCCCCOC(=O)N1CCN(C(=O)[C@H](CCC(=O)O)NC(=O)c2nc(-c3ccccc3)cc(N3CCC(N4CCCC4)CC3)n2)CC1 | 7.4 | 0.4 | 2.4 | > 340 | > 340
32 | CCCCCOC(=O)N1CCN(C(=O)[C@H](CCC(=O)O)NC(=O)c2cc(OCCN(CC)CC)nc(-c3ccccc3)n2)CC1 | 27 | 2.4 | 17 | > 340 | > 340
33 | CCCCCOC(=O)N1CCN(C(=O)[C@H](CCC(=O)O)NC(=O)c2cc(N3CCC(C)CC3)nc(-c3ccccc3)n2)CC1 | 7.5 | – | – | > 340 | > 340
34 | CCCCCOC(=O)N1CCN(C(=O)[C@H](CCC(=O)O)NC(=O)c2cc(N3CCN(CC(=O)N(C)C)CC3)nc(-c3ccccc3)n2)CC1 | 2.6 | 0.1 | 0.5 | > 340 | > 340
35 | CCCCCOC(=O)N1CCN(C(=O)[C@H](CCC(=O)O)NC(=O)c2cc(N3CCN(C)CC3)nc(-c3ccccc3)n2)CC1 | 2.7 | 0.3 | 1.3 | > 340 | > 340
36 | CCCCCOC(=O)N1CCN(C(=O)[C@H](CCC(=O)O)NC(=O)c2nc(-c3ccccc3)cc(N3CCN(C(N)=O)CC3)n2)CC1 | 5.8 | 1 | 4.7 | > 340 | > 340
37 | CCCCCOC(=O)N1CCN(C(=O)[C@H](CCC(=O)O)NC(=O)c2nc(-c3ccccc3)cc(N3CCC(OCCO)CC3)n2)CC1 | 10 | – | – | > 340 | > 340
38 | CCCCCOC(=O)N1CCN(C(=O)[C@H](CCC(=O)O)NC(=O)c2nc(-c3ccccc3)cc(N3CCN(C(=O)N(C)C)CC3)n2)CC1 | 14 | – | – | > 340 | > 340
